Test results taken from ChEMBL document CHEMBL1955834, “Disparate SAR data of griseofulvin analogues for the dermatophytes Trichophyton mentagrophytes, T. rubrum, and MDA-MB-231 cancer cells” (J Med Chem, 2012).
The source made the active and inactive calls. No cut-off for these calls is given here.

Columns and labels:
SCC114 = assay: Cytotoxicity against human SCC114 cells by phenotype-based spindle multipolarity assay; type: functional, cell-based
Trichophyton rubrum [1] = assay: Antifungal activity against Trichophyton rubrum IBT 29284 at 50 uM after 7 days by micro broth dilution method; type: functional; settings: for inhibition at 50 µM: IBT 29284, 168 h
Summary of the method: (§1)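 T. rubrum IBT29284 was tested by broth microdilution using a 4-fold dilution series of 10 concentrations from 50 μM down to 0.2 μM, with 1% DMSO. The inoculum followed CLSI M38-A2, set to OD530 0.90–1.5 and diluted 50-fold in RPMI/MOPS at pH 7.00. Incubation was 7 days at 37 °C, read by OD. IC50 came from a variable-slope sigmoidal fit.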

MDA-MB-231 [2] = assay: Cytotoxicity against human MDA-MB-231 cells assessed as cell viability after 48 hrs by MTT assay; type: functional, cell-based; settings: MDA-MB-231, 48 h
Summary of the method: (§2)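 MDA-MB-231 cells were grown in L-15 with 10% FCS at 37 °C and seeded at (2-3) × 10^4 per well. Exposure was 24 and/or 48 h, then MTT for at least 4 h, with absorbance read at 570/630 nm. Each condition had at least 3 replicates, reported as mean ± SD of a representative experiment repeated at least three times.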

[3] = tested on: Trichophyton mentagrophytes; assay: Antifungal activity against Trichophyton mentagrophytes IBT 2724 at 50 uM after 7 days by micro broth dilution method; type: functional; settings: for inhibition at 50 µM: IBT 2724, 168 h
Summary of the method: (§3)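 T. mentagrophytes IBT2724 was tested by broth microdilution using an 8-fold dilution series of 10 concentrations from 50 μM down to 0.4 μM, with 1% DMSO. The inoculum was prepared per CLSI M38-A2, adjusted to OD530 0.90–1.5 and diluted 50-fold in RPMI/MOPS at pH 7.00. Plates ran 7 days at 37 °C with an OD read-out. IC50 came from a variable-slope sigmoidal fit.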

[4] = tested on: Trichophyton mentagrophytes; assay: Antifungal activity against Trichophyton mentagrophytes IBT 2724 after 7 days by micro broth dilution method; type: functional, organism-based; settings: IBT 2724, 168 h; summary of the method: as §3
Trichophyton rubrum [5] = assay: Antifungal activity against Trichophyton rubrum IBT 29284 after 7 days by micro broth dilution method; type: functional, organism-based; settings: IBT 29284, 168 h; summary of the method: as §1
[6] = Drug degradation in phosphate buffered saline at pH 7.4 assessed as compound hydrolysis after 48 hrs; type: physicochemical; settings: read-out: Drug degradation
Summary of the method: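 Oximes were held in PBS at pH 7.4 for 48 h, and hydrolysis to the parent ketones was monitored.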

MDA-MB-231 [7] = assay: Cytotoxicity against human MDA-MB-231 cells assessed as cell viability at 50 uM after 48 hrs by MTT assay; type: functional; summary of the method: as §2

SMILES	inhibition (Trichophyton rubrum [1])	IC50 (MDA-MB-231 [2])	IC50 [4]	IC50 (Trichophyton rubrum [5])	further results
COc1cc(OC)c2c(c1Cl)O[C@@]1(C(=O)C=C(OC(C)C)C[C@H]1C)C2=O	inactive	48000 nM	–	–	inhibition (SCC114): inactive; inhibition at 50 µM [3]: < 50%
COc1cc(OC)c2c(c1Cl)O[C@]1(C2=O)C(OCc2ccc(C)cc2)=CC(=O)C[C@H]1C	–	1800 nM	240 nM	1000 nM	–
COc1cc(OC)c2c(c1Cl)O[C@]1(C2=O)C(OC(C)C)=CC(=O)C[C@H]1C	–	11000 nM	110 nM	3100 nM	–
COc1cc(OC)c2c(c1Cl)O[C@]1(C2=O)C(OCc2cccc3ccccc23)=C/C(=N\O)C[C@H]1C	inactive	8300 nM	–	–	degraded at 48 h [6]: < 5%; inhibition [3]: inactive
COC1=CC(=O)C[C@@H](C)[C@]12Oc1c(Cl)c(OC)c([N+](=O)[O-])c(OC)c1C2=O	inactive	–	–	–	inhibition [3]: inactive; inhibition (MDA-MB-231 [7]): inactive
CCOC1=CC(=O)C[C@@H](C)[C@]12Oc1c(Cl)c(OC)cc(OC)c1C2=O	–	13000 nM	250 nM	690 nM	–
COc1cc(OC)c2c(c1Cl)O[C@]1(C2=O)C(OCc2ccc(C(F)(F)F)cc2)=CC(=O)C[C@H]1C	–	7000 nM	150 nM	1500 nM	–
COc1cc(OC)c2c(c1Cl)O[C@]1(C2=O)C(OCc2ccccc2)=C(I)C(=O)C[C@H]1C	inactive	–	1100 nM	–	inhibition at 50 µM (MDA-MB-231 [7]; MDA-MB-231, 48 h): < 50%
COc1cc(OC)c2c(c1Cl)O[C@]1(C2=O)C(OCc2cccnc2)=CC(=O)C[C@H]1C	–	10000 nM	350 nM	–	inhibition at 50 µM (Trichophyton rubrum [1]): < 50%
COC1=CC(=O)C[C@@H](C)[C@]12Oc1c(Cl)c(OC)cc(OCc3ccccc3)c1C2=O	inactive	20000 nM	250 nM	–	inhibition (SCC114): inactive
COc1cccc(COC2=CC(=O)[C@@]3(Oc4c(Cl)c(OC)cc(OC)c4C3=O)[C@H](C)C2)c1	inactive	25000 nM	–	–	inhibition at 50 µM [3]: < 50%
COc1cc(OC)c2c(c1Cl)O[C@]1(C2=O)C(OCc2ccc(-c3ccccc3)cc2)=CC(=O)C[C@H]1C	inactive	5800 nM	–	–	inhibition [3]: inactive
COc1cc(OC)c2c(c1Cl)O[C@]1(C2=O)C(OCC2CC2)=CC(=O)C[C@H]1C	–	9400 nM	60 nM	1500 nM	–
COc1cc(OC)c2c(c1Cl)O[C@]1(C2=O)C(OCc2ccccc2)=CC(=O)C[C@H]1C	–	2100 nM	260 nM	1100 nM	–
COc1cc(OC)c2c(c1Cl)O[C@]1(C(=O)CC(=O)C[C@@H]1C)C2=O (relative stereo)	inactive	–	–	–	inhibition at 50 µM [3]: < 50%; inhibition (MDA-MB-231 [7]): inactive
COc1cc(OC)c2c(c1Cl)O[C@]1(C2=O)C(OCc2ccc(CO)cc2)=CC(=O)C[C@H]1C	–	2800 nM	1700 nM	–	inhibition at 50 µM (Trichophyton rubrum [1]): < 50%
COc1cc(OC)c2c(c1Cl)O[C@]1(C2=O)C(OCC23CC4CC(CC(C4)C2)C3)=CC(=O)C[C@H]1C	inactive	4700 nM	–	–	inhibition [3]: inactive
COc1cc(OC)c2c(c1Cl)O[C@]1(C2=O)C(OCc2cccc3ccccc23)=CC(=O)C[C@H]1C	–	13000 nM	250 nM	2600 nM	–
COc1cc(OC)c2c(c1Cl)O[C@]1(C2=O)C(OCc2ccncc2)=CC(=O)C[C@H]1C	–	19000 nM	–	–	inhibition at 50 µM (Trichophyton rubrum [1]): < 50%; inhibition at 50 µM [3]: < 50%
CCOc1cc(OC)c2c(c1Cl)O[C@]1(C2=O)C(OC)=CC(=O)C[C@H]1C	–	36000 nM	62 nM	1300 nM	–
COC1=C(I)C(=O)C[C@@H](C)[C@]12Oc1c(Cl)c(OC)cc(OC)c1C2=O	inactive	22000 nM	–	–	inhibition at 50 µM [3]: < 50%
COc1cc(OC)c2c(c1Cl)O[C@]1(C2=O)C(OCCc2ccccc2)=CC(=O)C[C@H]1C	–	17000 nM	280 nM	–	inhibition at 50 µM (Trichophyton rubrum [1]): < 50%
COC1=CC(=O)C[C@@H](C)[C@]12Oc1c(Cl)c(OC)cc(O)c1C2=O	inactive	–	–	–	inhibition at 50 µM [3]: < 50%; inhibition (MDA-MB-231 [7]): inactive
CCCOC1=CC(=O)[C@@]2(Oc3c(Cl)c(OC)cc(OC)c3C2=O)[C@H](C)C1	inactive	43000 nM	–	–	inhibition (SCC114): inactive; inhibition at 50 µM [3]: < 50%
